We go through 13 compounds from ChEMBL document CHEMBL4177645, “Exploration of multi-target potential of chromen-4-one based compounds in Alzheimer's disease: Design, synthesis and biological evaluations” (Bioorg Med Chem, 2017).

Structures are written as SMILES. The source made the active and inactive calls. The rule behind the calls is not given here.

One test has as its target T1, Acetylcholinesterase (Rattus norvegicus, UniProt P37136).
T1 sequence (P37136 whole entry): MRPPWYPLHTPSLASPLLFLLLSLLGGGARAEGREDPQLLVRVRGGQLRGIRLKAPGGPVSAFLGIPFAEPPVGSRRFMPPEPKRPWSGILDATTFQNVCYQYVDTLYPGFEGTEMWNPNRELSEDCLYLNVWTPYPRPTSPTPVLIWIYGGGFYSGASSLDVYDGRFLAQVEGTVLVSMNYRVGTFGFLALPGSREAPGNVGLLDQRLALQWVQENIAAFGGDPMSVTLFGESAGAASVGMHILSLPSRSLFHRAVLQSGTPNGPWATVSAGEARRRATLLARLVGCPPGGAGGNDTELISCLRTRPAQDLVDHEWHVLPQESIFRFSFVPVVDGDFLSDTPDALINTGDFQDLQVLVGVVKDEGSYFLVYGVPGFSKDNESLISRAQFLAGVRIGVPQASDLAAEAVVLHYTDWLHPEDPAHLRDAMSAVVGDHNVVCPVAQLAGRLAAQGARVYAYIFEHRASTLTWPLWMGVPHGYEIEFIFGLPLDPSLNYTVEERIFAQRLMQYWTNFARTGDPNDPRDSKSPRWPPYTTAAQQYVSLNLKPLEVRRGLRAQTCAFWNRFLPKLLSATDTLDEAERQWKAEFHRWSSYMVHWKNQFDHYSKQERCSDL
Kind of test: Inhibition of rat brain AChE using acetylthiocholine iodide as substrate by spectroscopic method.

Test [1] can be described thus: Anti-glycosylation activity using BSA assessed as inhibition of AGE formation measured after 30 hrs by fluorescence spectrophotometric method. Format: functional. In short, it runs like this: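 Glucose-mediated glycation of protein with fluorescent AGE read-out at 370 nm excitation / 440 nm emission. Test compounds dissolved in DMSO at different concentrations. Aminoguanidine positive control. Run in triplicate.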

Test [2] deals with T2, Acetylcholinesterase (Rattus norvegicus) (UniProt P37136).
T2 sequence (whole entry): T1 sequence (P37136 whole entry)
Description: Potency index, ratio of donepezil IC50 to compound IC50 for inhibition of rat brain AChE.

Test [3] deals with Mus musculus. Description: Reversal of scopolamine-induced memory impairment in Swiss albino mouse assessed as attenuation of scopolamine-induced […] time at 2 to 10 mg/kg, ip administered 30 mins prior to scopolamine challenge measured on day 4 by Morris water maze test. Format: functional, organism-based. The procedure, abridged: (§1)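 Swiss albino mice of either sex (20–25 g), five per group. Scopolamine 0.5 mg/kg; agent (2, 5, 10 mg/kg, i.p.) given 30 min before scopolamine ahead of each of the first four trials. Morris water maze: escape latency on days 1–4, time in target quadrant on day 5. Vehicle 10% DMSO. Mean ± SD, two-way ANOVA with Tukey test.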

For test [4], the system named is Mus musculus. Description: Antialzheimer activity in Swiss albino mouse brain assessed as reversal of scopolamine-induced reduction in GSH levels at 5 mg/kg, ip (reference value: 21.3 +/- 0.81). Format: functional. The procedure, abridged:
(§2)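 Swiss albino mice of either sex (20–25 g), five per group, given scopolamine 0.5 mg/kg with test agent i.p. 30 min before scopolamine. After the water maze protocol, cortex and hippocampus were homogenized in ice-cold phosphate buffer pH 7.4 and spun 14,500 rpm, 15 min, 4 °C. Supernatant used for TBARS (Ohkawa) or reduced GSH (Beutler). Mean ± SD.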

In test [5] the test system is Mus musculus. Description: Antialzheimer activity in Swiss albino mouse brain assessed as reversal of scopolamine-induced […] assessed per mg protein at 5 mg/kg, ip (reference value: 1.25 +/- 0.04 nM/min/mg) by spectrophotometric analysis. Format: functional.
For test [6], the system named is Mus musculus. Kind of test: Antialzheimer activity in Swiss albino mouse brain assessed as reversal of scopolamine-induced reduction in GSH levels at 10 mg/kg, ip (reference value: 21.3 +/- 0.81). The class given is functional. The procedure, abridged: as §2
For test [7], the system named is Mus musculus. Description: Antialzheimer activity in Swiss albino mouse brain assessed as reversal of scopolamine-induced […] level at 5 mg/kg, ip (reference value: 26.51 +/- 0.79 nM/mg). Format: functional. In short, it runs like this: as §2
Test [8] relates to Mus musculus. Kind of test: Antialzheimer activity in Swiss albino mouse brain assessed as reversal of scopolamine-induced […] level at 10 mg/kg, ip (reference value: 26.51 +/- 0.79 nM/mg). Format: functional. In short, it runs like this:
as §2

Test [9] has as its system Mus musculus. Kind of test: Antialzheimer activity in Swiss albino mouse brain assessed as reversal of scopolamine-induced […] assessed per mg protein at 10 mg/kg, ip (reference value: 1.25 +/- 0.04 nM/min/mg) by spectrophotometric analysis. Format: functional.
The target of test [10] is T2, Acetylcholinesterase (Rattus norvegicus). Kind of test: Mixed type inhibition of rat brain AChE at 0.01 to 0.1 uM using increasing concentration acetylthiocholine iodide as substrate by Lineweaver-Burk plot analysis.
Test [11] relates to Mus musculus. Description: Reversal of scopolamine-induced memory impairment in Swiss albino mouse assessed as attenuation of scopolamine-induced decreased time spent in target quadrant at 2 to 10 mg/kg, ip administered 30 mins prior to scopolamine challenge measured on day 5 by Morris water maze test.
For test [12], the system named is Mus musculus. Description: Reversal of scopolamine-induced memory impairment in Swiss albino mouse assessed as attenuation of scopolamine-induced amnesia at 2 mg/kg, ip administered 30 mins prior to scopolamine challenge measured on day 4 by Morris water maze test. The class given is functional, organism-based. The procedure, abridged:
as §1

Broadly, the IC50 is the concentration at which inhibition is half-maximal. Turning to `COc1cc(-c2cc(=O)c3ccc(OCCCN4CCC(C)CC4)cc3o2)cc(OC)c1OC`, the half-inhibitory concentration (IC50) at Acetylcholinesterase was found to be 0.00612 µM; in [1], 41.8 µM.
Regarding `COc1cc(-c2cc(=O)c3ccc(OCCN4CCC(C)CC4)cc3o2)cc(OC)c1OC`, the results for the IC50 (on Acetylcholinesterase; in test [1]) were 0.00587 µM and 37.1 µM, respectively. The Ratio IC50 in test [2] amounted to 2. The result with Mus musculus [3] and with Mus musculus [11] was Active. Further, the Activity in the test with Mus musculus [4] worked out at 31.7 nM/mg; in the test on Mus musculus [5], 0.97 nmol/min/mg; in the test on Mus musculus [6] it was 36.8 nM/mg; with Mus musculus [7], 20.14 nM/mg; with Mus musculus [8] it was 17.6 nM/mg; with Mus musculus [9] it was 0.85 nmol/min/mg. The inhibition result in test [10] was “Active”.
Take `COc1cc(-c2cc(=O)c3ccc(O)cc3o2)cc(OC)c1OC`: the IC50 on Acetylcholinesterase turned out to be 0.0442 µM; in [1], 51.4 µM.
Regarding `COc1ccc(-c2cc(=O)c3ccc(O)cc3o2)cc1OC`, the IC50 is 0.0373 µM against Acetylcholinesterase and 47.4 µM in [1].
With `COc1ccc(-c2cc(=O)c3ccc(OCCCCN4CCC(C)CC4)cc3o2)cc1`, the figures for the IC50 (on Acetylcholinesterase; in test [1]) were 0.0135 µM and 48.2 µM, respectively.
As for `COc1ccc(-c2cc(=O)c3ccc(OCCCN4CCC(C)CC4)cc3o2)cc1OC`, the IC50 against Acetylcholinesterase was determined as 0.00648 µM; in [1], 47.7 µM.
Taken in the same sequence, the figures for `COc1ccc(-c2cc(=O)c3ccc(OCCCN4CCC(C)CC4)cc3o2)cc1` were 0.0077 µM and 42.6 µM.
Take `N=C(N)NN` [PIMAGEDINE]: the IC50 in [1] is 40.1 µM.
In the case of `COc1ccc(-c2cc(=O)c3ccc(OCCN4CCC(C)CC4)cc3o2)cc1OC`, the IC50 amounted to 0.00677 µM against Acetylcholinesterase and 42.1 µM in test [1].
Turning to `COc1cc2c(cc1OC)C(=O)C(CC1CCN(Cc3ccccc3)CC1)C2` (centres undefined), in the test with Mus musculus [12], the outcome was Active.
On to `COc1ccc(-c2cc(=O)c3ccc(OCCCCCCN4CCC(C)CC4)cc3o2)cc1`, for which the IC50 worked out at 0.0481 µM against Acetylcholinesterase and 57.2 µM in test [1].
Consider `COc1ccc(-c2cc(=O)c3ccc(O)cc3o2)cc1`, for which the values for the IC50 (on Acetylcholinesterase; in test [1]) were 0.035 µM and 42 µM, respectively.
As for `COc1ccc(-c2cc(=O)c3ccc(OCCCCCN4CCC(C)CC4)cc3o2)cc1`, the results for the IC50 (against Acetylcholinesterase; in [1]) were 0.0156 µM and 55.1 µM, respectively.
